Results: PMC5242338 (Molecular imaging and biology : MIB : the official …, 2016)
Where a SMILES comes first, the peptide text is derived from it. Bridges are numbered along the chain shown (N, C = ends). [ ]: non-standard residue; d: D form. The star is where a group is joined. NOTA = O=C(O)CN1CCN(CC(=O)O)CCN(CC(=O)*)CC1; 2Nal = N[C@@H](Cc1ccc2ccccc2c1)C(=O)O; Cit = NC(=O)NCCC[C@H](N)C(=O)O

Key:
in vivo = test: in vivo; parameters: species or system mice; conditions: mouse, iv, 100 uCi/mouse, total radioactivity
CHO-CXCR4 and CHO tumors = type: in vivo, mice
CHO-CXCR4 cells = test: Cell uptake, internalization and efflux of tracer; type: cell-based, Chinese hamster
Outline: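 CHO-CXCR4 cells (F-12K, 10 % FBS) seeded at 1×10^5/well and given 11.1 kBq (0.3 µCi) tracer at 37 °C for 5–120 min. Blocking used 10 µg/well (22 µM) unlabeled peptide for 2 h. Cells were washed twice with cold PBS, lysed in 0.1 M NaOH and γ-counted. For internalization, an extra 1 min wash in 50 mM glycine/0.1 M NaCl, pH 2.8, was added. For efflux, cells were loaded for 2 h, then given tracer-free medium. Values are % of added activity, mean of three experiments ± SD.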

N=C(N)NCCC[C@H](NC(=O)[C@@H]1CSSC[C@H](NC(=O)[C@H](Cc2ccc3ccccc3c2)NC(=O)[C@H](CCCNC(=N)N)NC(=O)[C@H](CCCNC(=N)N)NC(=O)CN2CCN(CC(=O)O)CCN(CC(=O)O)CC2)C(=O)N[C@@H](Cc2ccc(O)cc2)C(=O)N[C@@H](CCCNC(N)=O)C(=O)N[C@@H](CCCCN)C(=O)N[C@H](CCCCN)C(=O)N2CCC[C@H]2C(=O)N[C@@H](Cc2ccc(O)cc2)C(=O)N[C@@H](CCCNC(=N)N)C(=O)N[C@@H](CCCNC(N)=O)C(=O)N1)C(N)=O [Al[^18F]NOTA-T140] ({NOTA}-RR[2Nal]CY[Cit]K[dK]PYR[Cit]CR-NH2; disulfide 4-13)
tissue uptake at 2 h (in vivo; biodistribution: bone): 2.95 ± 0.74 %ID/g
tissue uptake at 2 h (in vivo; biodistribution: kidneys): 32.8 ± 2.62 %ID/g
tissue uptake at 2 h (in vivo; biodistribution: liver): 34.2 ± 4.98 %ID/g
tissue uptake at 2 h (in vivo; biodistribution: spleen): 6.37 ± 1.18 %ID/g
reduction in CHO-CXCR4 tumor uptake on blocking (CHO-CXCR4 and CHO tumors; co-injection of 100 µg unlabeled peptide, PET 1 h post-injection): 50–60%
change of tracer uptake in the bone on blocking (CHO-CXCR4 and CHO tumors; mouse, in vivo): significantly reduced
cell uptake with blocking by unlabeled peptide (CHO-CXCR4 cells; 2 h, 10 µg/well (22 µM) unlabeled peptide): 5.11±0.35%
share of the uptake due to internalization (CHO-CXCR4 cells; 2 h, acid wash (glycine pH 2.8) removes surface-bound tracer): ~50%
efflux from the cells (CHO-CXCR4 cells; after 2 h loading at 37 °C, medium replaced): slow
